These results are taken from ChEMBL document CHEMBL4354804, “Discovery of a New Isoxazole-3-hydroxamate-Based Histone Deacetylase 6 Inhibitor SS-208 with Antitumor Activity in Syngeneic Melanoma Mouse Models” (J Med Chem, 2019).

Active and inactive are the calls of the source.

Data set [1] can be described thus: Half life in human liver microsomes in presence of NADPH. It is filed as ADME, Microsome. In a few lines: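 Liver microsomal stability in mouse and human microsomes with NADPH; half-life in minutes.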
For data set [2], the system named is Mus musculus. The data set is described as follows: Antitumor immunity against mouse SM1 cells implanted in flank of immunocompetent C57BL/6 mouse assessed as infiltration of intratumoral CD8+ cells at 25 mg/kg, ip administered 1 week post-implantation by flow cytometry. In kind it is functional, organism-based.
Data set [3] concerns the target T1, Protein deacetylase HDAC6 (Mus musculus) (UniProt Q9Z2V5).
T1 sequence (whole entry): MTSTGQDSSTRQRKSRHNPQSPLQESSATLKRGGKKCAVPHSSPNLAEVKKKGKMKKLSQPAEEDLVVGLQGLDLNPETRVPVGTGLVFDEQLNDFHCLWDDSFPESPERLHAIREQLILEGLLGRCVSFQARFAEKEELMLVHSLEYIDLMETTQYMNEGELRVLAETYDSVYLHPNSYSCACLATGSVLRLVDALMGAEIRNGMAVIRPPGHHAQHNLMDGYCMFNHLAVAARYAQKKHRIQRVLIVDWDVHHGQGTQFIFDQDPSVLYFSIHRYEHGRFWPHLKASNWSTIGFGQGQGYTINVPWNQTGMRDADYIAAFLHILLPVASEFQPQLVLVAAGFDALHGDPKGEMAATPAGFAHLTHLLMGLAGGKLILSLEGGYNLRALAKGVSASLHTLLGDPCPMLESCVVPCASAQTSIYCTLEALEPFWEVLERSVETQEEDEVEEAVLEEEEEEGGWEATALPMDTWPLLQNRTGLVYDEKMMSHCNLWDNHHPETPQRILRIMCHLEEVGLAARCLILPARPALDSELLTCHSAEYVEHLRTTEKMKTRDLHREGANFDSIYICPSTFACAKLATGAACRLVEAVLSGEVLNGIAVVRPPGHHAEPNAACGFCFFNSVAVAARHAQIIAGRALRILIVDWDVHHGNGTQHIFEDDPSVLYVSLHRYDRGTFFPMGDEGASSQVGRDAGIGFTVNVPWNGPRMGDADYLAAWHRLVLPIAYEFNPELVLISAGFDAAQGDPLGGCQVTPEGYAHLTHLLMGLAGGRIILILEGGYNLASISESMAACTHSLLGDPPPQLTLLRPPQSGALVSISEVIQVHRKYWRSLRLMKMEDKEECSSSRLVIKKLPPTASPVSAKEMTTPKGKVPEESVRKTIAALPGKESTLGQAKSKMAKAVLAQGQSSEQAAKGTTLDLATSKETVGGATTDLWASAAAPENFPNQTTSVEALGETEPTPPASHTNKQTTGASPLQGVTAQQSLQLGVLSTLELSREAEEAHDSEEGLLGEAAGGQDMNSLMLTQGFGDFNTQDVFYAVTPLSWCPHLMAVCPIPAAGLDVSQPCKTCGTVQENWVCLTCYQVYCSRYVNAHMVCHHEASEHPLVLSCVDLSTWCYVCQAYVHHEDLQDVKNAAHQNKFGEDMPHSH
The data set is described as follows: Inhibition of HDAC6 in mouse SM1 cells assessed as reduction in IL-6 stimulated CD274 gene expression at 5 uM pretreated for 1 hr followed by IL-6 stimulation for overnight by qRT-PCR analysis. In kind it is cell-based. An outline of the steps: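 SM1 cells serum-starved overnight, pretreated 1 h with 5 µM compound, then given recombinant murine IL-6 at 30 ng/mL overnight. Total RNA extracted with Trizol; PD-L1 mRNA measured by qRT-PCR, normalized to GAPDH by the Pfaffl method, in arbitrary units.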
Background: In qPCR the cycle at which signal appears reflects the starting amount.

Data set [4] has as its system Mus musculus. The data set is described as follows: Antitumor immunity against mouse SM1 cells implanted in flank of immunocompetent C57BL/6 mouse assessed as increase in infiltration of NKT cells at 25 mg/kg, ip administered 1 week post-implantation by flow cytometry. It is filed as functional, organism-based. For orientation: Flow cytometry measures light scatter and fluorescence of single cells or particles in a stream.

Data set [5] concerns the target T1, Protein deacetylase HDAC6 (Mus musculus). The experiment in a line: Inhibition of HDAC6 in mouse SM1 cells assessed as reduction in IL-6 stimulated PDL1 overexpression at 5 uM pretreated for 1 hr followed by IL-6 stimulation for overnight by western blot analysis. In kind it is cell-based. An outline of the steps:
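SM1 cells pretreated with 5 µM compound, then IL-6 overnight. Lysed in RIPA buffer with protease and phosphatase inhibitors, sonicated, protein quantified by BCA. Immunoblot for PD-L1 and STAT3 Y705 phosphorylation.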
(In general: Immunoblotting shows a protein as a band on a membrane.)

For data set [6], the system named is Mus musculus. The data set is described as follows: Antitumor immunity against mouse SM1 cells implanted in flank of immunocompetent C57BL/6 mouse assessed as increase in antitumor M1 macrophages at 25 mg/kg, ip administered 1 week post-implantation by flow cytometry. In kind it is functional, organism-based.
Data set [7] concerns the target Voltage-gated inwardly rectifying potassium channel KCNH2 (Homo sapiens, UniProt Q12809). The data set is described as follows: Inhibition of human ERG expressed in HEK293 cells by manual-patch clamp assay. It is filed as cell-based.
The nature of data set [8]: Mutagenicity in Salmonella typhimurium TA1537 assessed as induction of >= 3 fold increase in revertant colonies at 1.5 to 1000 ug/well in presence of S9 fraction by Ames test. In kind it is toxicity, subcellular. To be noted: salmonella enterica subsp. enterica serovar typhimurium. In a few lines:
(§1)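 Ames test with S. typhimurium TA98 and TA1537, with and without S9 mix. A positive call required a ≥ 2-fold (TA98) or ≥ 3-fold (TA1537) rise in mean revertant colonies over the concurrent negative/solvent control.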

Data set [9] can be described thus: Mutagenicity in Salmonella typhimurium TA1537 assessed as induction of >= 3 fold increase in revertant colonies at 1.5 to 1000 ug/well in absence of S9 fraction by Ames test. To be noted: salmonella enterica subsp. enterica serovar typhimurium. It is filed as toxicity. An outline of the steps: as §1
Data set [10] addresses T1, Protein deacetylase HDAC6 (Mus musculus). The data set is described as follows: Inhibition of HDAC6 in mouse SM1 cells assessed as increase in acetylated alpha-tubulin level at 5 to 10 uM after 24 hrs by Western blot analysis. In kind it is cell-based.
Data set [11] has as its target Histone deacetylase (Mus musculus) (UniProt Q8VH37+Q9Z2V6+Q9Z2V5+O09106+Q8C2B3+P70288+O88895+Q91WA3+Q99N13+Q6NZM9+Q6P3E7). The data set is described as follows: Inhibition of HDAC in mouse SM1 cells at 0.1 to 25 uM measured after 1 hr by HDAC-Glo 1/2 luminescent assay. In kind it is cell-based. In a few lines:
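Cells plated at 10,000 per well overnight, then after 24 h treated with compound for 1 h at 37 °C, 5% CO2. HDAC-Glo I/II developer mixed with substrate and added to wells; luminescence read every 2 min for 1 h 15 min.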

Data set [12] is described as follows: Mutagenicity in Salmonella typhimurium TA98 assessed as induction of >= 2 fold increase in revertant colonies at 1.5 to 1000 ug/well in absence of S9 fraction by Ames test. In kind it is toxicity. To be noted: salmonella enterica subsp. enterica serovar typhimurium. In a few lines: as §1
Data set [13] can be described thus: Cytotoxicity against mouse SM1 cells at 0.1 to 25 uM by ApoTox-Glo triplex assay. It is filed as cell-based. An outline of the steps: (§2)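 SM1 cells treated with HDAC inhibitors, with pan-HDACi and assay controls on every plate. ApoTox-Glo triplex readout: viability fluorescence 400Ex/505Em, cytotoxicity fluorescence 485Ex/520Em, then caspase 3/7 reagent read by luminescence for apoptosis.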

For a further data set, the system named is T-24. The data set is described as follows: Induction of cell death in human T24 cells at 0.1 to 25 uM. To be noted: t-24, 25 µM. In kind it is cell-based.
Data set [14] in a line: Half life in mouse hepatocytes. In kind it is ADME, cell-based, Hepatocyte. In a few lines:
(§3)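 Half-life in minutes measured in mouse and human hepatocytes.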

Data set [15] can be described thus: Induction of apoptosis in mouse SM1 cells at 0.1 to 25 uM by caspase3/7 reagent based luminescence assay. It is filed as cell-based. In a few lines: as §2
Data set [16] in a line: Half life in human hepatocytes. In kind it is ADME, cell-based, Hepatocyte. An outline of the steps: as §3
The subject of another data set is 5637. The experiment in a line: Induction of cell death in human 5637 cells at 0.1 to 25 uM. To be noted: human, 5637, 25 µM. In kind it is cell-based.

Chain of Voltage-gated inwardly rectifying potassium channel KCNH2 (Q12809 whole entry): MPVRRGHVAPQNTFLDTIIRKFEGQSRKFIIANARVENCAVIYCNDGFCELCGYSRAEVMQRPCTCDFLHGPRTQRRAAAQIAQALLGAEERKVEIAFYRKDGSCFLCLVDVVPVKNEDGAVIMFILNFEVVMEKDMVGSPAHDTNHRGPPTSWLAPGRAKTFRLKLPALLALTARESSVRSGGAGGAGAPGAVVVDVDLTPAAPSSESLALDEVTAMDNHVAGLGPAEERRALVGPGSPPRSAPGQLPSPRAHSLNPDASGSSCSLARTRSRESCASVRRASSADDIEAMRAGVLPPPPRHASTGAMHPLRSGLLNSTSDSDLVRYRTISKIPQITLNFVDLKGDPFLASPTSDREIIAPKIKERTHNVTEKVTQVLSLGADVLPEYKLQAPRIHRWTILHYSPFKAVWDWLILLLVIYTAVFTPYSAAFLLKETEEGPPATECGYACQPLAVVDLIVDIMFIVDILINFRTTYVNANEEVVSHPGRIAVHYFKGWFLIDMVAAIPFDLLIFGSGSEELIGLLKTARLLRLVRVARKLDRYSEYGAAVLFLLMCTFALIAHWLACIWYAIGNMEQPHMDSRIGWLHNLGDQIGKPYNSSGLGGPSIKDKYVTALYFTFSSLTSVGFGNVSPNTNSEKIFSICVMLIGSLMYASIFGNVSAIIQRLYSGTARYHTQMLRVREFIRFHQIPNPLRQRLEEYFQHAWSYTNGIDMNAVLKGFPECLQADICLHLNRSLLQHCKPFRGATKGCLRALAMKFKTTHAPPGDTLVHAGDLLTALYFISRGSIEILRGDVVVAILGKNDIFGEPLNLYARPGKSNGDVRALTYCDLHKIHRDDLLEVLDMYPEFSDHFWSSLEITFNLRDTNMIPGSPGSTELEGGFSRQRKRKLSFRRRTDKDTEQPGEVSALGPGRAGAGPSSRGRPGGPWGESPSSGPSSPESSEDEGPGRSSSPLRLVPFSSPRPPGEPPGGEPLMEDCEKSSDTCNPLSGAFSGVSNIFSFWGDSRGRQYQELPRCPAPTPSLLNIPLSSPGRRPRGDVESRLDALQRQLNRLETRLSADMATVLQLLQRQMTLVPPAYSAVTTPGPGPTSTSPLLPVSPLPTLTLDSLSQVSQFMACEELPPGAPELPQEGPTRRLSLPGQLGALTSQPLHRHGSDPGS

What is called half-life is the time needed for the level to fall by half in the phase considered. For orientation: IC50 means the concentration at which inhibition is half-maximal. Low readings indicate greater potency in that assay, high ones weaker potency in that assay. `O=C(NCCc1cc(C(=O)NO)no1)c1ccc(Cl)c(Cl)c1`: the values for the half-life in data set [1], in data set [14] and in data set [16] were 2.25 h, 0.367 h and 1.8 h, respectively. Besides, the outcome with Mus musculus [2], in the data set on Mus musculus [4] and in the data set with Mus musculus [6] was Active. For the same compound, the inhibition entry in [3], in data set [5], in data set [10] and in [11] was “Active” throughout. In data set [7], this compound gave an IC50 greater than 30 µM. Further, the Activity result (in data set [8]; in data set [9]; in data set [12]; in [13]; in the data set with T-24; in data set [15]) was “Non-Toxic” throughout. For the same compound, in the data set on 5637, the Activity entry is “Non-Toxic”.
